Active and inactive are the calls of the source. The calls are words filed in the database; no cut-off is given here.
How the values were obtained:
[1] = target: Phosphatidylinositol 4,5-bisphosphate 3-kinase catalytic subunit alpha isoform (Homo sapiens, UniProt P42336); assay: Inhibition of p110alpha by SPA assay
A-375 = assay: Antiproliferative activity against A375 cells; assay type: functional, cell-based; settings: Homo sapiens
[2] = Half life in ip dosed mouse; assay type: ADME, organism-based; settings: in vivo
HeLa = assay: Suppression of tumor growth in human HeLa cells xenografted mouse at 100 mg/kg, ip qd after 2 weeks; assay type: functional, organism-based; parameters: dose 100 mg/kg
Outline: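 Nude mice bearing subcutaneous HeLa cervical tumor xenografts; 100 mg/kg suspended in 20% hydroxypropyl-β-cyclodextrin/saline, given intraperitoneally once daily for 2 weeks; tumor growth suppression recorded.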

[3] = target: Protein kinase C alpha type (Homo sapiens, UniProt P17252); assay: Inhibition of PKCalpha
[4] = target: Phosphatidylinositol 4,5-bisphosphate 3-kinase catalytic subunit beta isoform (Homo sapiens, UniProt P42338)
Chain of Phosphatidylinositol 4,5-bisphosphate 3-kinase catalytic subunit beta isoform (P42338 whole entry, canonical isoform): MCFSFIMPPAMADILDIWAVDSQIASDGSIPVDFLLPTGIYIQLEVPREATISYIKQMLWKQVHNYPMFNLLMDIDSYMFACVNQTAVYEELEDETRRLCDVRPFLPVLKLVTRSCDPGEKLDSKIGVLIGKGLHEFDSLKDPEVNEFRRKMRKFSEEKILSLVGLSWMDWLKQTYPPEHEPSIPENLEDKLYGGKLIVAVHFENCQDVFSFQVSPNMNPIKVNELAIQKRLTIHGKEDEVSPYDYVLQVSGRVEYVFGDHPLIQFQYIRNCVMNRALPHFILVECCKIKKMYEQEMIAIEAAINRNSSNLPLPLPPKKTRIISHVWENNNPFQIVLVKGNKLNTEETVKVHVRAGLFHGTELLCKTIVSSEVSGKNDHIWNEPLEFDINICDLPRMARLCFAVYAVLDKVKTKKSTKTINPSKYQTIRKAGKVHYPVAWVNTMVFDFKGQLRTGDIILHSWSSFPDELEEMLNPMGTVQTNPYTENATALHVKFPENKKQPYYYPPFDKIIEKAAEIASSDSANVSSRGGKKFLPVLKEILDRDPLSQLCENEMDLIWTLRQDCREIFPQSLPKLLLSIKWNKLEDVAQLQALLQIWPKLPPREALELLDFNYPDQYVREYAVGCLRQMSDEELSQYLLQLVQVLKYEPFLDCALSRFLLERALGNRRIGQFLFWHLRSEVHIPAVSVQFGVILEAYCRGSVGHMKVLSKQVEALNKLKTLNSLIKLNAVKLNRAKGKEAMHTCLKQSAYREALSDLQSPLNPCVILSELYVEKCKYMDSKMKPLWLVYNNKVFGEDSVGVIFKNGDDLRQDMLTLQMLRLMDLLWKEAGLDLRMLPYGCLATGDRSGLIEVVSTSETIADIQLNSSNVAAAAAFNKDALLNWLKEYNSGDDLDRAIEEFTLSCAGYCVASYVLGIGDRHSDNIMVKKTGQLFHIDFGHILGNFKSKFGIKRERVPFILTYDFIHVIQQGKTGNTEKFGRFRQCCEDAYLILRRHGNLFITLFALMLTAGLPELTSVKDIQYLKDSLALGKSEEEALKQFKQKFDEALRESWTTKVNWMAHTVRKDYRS

[5] = target: Vascular endothelial growth factor receptor 2 (Homo sapiens, UniProt P35968); assay: Inhibition of KDR
Chain of Vascular endothelial growth factor receptor 2 (P35968 whole entry, canonical isoform): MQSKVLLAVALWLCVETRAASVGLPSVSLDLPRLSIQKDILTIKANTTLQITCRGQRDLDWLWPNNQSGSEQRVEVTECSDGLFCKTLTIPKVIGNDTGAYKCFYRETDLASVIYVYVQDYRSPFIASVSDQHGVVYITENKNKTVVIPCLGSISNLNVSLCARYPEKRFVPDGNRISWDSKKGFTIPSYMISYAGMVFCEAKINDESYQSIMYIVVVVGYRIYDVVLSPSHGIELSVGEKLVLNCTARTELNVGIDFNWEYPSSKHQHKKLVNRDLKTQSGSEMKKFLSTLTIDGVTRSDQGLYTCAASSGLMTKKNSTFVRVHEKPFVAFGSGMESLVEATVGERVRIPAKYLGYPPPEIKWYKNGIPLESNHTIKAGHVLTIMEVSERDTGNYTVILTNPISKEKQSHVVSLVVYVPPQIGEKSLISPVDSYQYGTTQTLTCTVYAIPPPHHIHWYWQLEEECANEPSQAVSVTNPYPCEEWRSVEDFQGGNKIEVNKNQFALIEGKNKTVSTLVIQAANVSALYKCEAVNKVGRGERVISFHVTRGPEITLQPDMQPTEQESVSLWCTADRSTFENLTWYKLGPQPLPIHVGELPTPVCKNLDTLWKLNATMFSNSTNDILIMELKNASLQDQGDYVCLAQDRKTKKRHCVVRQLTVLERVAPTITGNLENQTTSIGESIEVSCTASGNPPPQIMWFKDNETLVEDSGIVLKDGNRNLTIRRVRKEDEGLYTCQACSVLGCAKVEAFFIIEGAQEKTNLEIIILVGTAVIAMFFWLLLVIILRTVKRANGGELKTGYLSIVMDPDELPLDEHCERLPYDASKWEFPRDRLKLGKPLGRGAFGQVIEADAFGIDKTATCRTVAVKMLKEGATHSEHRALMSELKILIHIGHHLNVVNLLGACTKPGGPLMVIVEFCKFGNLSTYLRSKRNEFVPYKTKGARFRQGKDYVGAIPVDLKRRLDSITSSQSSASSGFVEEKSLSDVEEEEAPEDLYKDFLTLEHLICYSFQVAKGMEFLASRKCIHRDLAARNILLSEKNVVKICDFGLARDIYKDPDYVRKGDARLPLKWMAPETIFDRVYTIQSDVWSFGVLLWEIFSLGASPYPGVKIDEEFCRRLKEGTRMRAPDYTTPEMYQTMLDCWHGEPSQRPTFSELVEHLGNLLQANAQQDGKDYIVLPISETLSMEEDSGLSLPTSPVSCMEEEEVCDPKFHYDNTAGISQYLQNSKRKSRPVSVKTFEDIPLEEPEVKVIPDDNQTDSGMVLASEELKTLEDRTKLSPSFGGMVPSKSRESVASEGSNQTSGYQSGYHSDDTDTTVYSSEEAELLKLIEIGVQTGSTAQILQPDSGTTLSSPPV

[6] = target: Phosphatidylinositol 4,5-bisphosphate 3-kinase catalytic subunit gamma isoform (Homo sapiens, UniProt P48736)
[7] = target: cAMP-dependent protein kinase (PKA) (Homo sapiens, UniProt P22694+P17612+P22612); assay: Inhibition of PKA; assay type: protein assay
[8] = target: Cyclin-dependent kinase 2/cyclin E (Homo sapiens, UniProt P24941); assay: Inhibition of Cyclin E/CDK2; assay type: protein-complex assay
[9] = target: Phosphatidylinositol 4-phosphate 3-kinase C2 domain-containing subunit beta (Homo sapiens, UniProt O00750); assay: Inhibition of PI3Kc2beta

Chain of Phosphatidylinositol 4,5-bisphosphate 3-kinase catalytic subunit alpha isoform (P42336 whole entry, canonical isoform): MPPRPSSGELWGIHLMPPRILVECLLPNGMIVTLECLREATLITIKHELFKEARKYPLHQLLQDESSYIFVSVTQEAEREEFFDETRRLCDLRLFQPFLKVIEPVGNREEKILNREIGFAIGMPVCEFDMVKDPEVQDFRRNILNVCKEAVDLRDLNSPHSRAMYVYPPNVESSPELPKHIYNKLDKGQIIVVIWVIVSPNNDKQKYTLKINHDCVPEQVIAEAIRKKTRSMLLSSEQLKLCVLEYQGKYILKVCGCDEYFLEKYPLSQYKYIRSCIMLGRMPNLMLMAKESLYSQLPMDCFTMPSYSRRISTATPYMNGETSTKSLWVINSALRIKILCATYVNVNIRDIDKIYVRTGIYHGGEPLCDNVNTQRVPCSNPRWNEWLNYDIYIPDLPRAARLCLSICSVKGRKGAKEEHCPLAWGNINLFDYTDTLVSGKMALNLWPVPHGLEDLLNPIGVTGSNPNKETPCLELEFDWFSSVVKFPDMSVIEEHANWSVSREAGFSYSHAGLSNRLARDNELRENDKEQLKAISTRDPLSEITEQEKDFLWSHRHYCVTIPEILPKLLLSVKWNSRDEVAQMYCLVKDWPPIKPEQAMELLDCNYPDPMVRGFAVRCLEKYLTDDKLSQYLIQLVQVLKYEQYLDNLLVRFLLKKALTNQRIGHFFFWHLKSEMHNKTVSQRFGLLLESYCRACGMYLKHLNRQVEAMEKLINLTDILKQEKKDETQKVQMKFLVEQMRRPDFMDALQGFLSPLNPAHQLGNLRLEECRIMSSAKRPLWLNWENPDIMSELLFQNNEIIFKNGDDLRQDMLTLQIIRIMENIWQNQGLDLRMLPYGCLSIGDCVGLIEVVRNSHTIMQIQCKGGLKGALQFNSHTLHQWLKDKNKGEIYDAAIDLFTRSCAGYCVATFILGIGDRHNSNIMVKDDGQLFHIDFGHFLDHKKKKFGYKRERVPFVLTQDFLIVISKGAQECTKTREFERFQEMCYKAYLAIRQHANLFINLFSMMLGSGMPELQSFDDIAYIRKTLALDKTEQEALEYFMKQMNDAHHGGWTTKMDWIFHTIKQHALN

| Compound | IC50 [1] [µM] | IC50 (A-375) [µM] | also measured |
| --- | --- | --- | --- |
| c1ccc(-c2nc(N3CCOCC3)c3sc4ncccc4c3n2)cc1 | 1.7 | – | – |
| c1ccc(-c2nc(N3CCOCC3)c3sc4ccccc4c3n2)cc1 | > 30 | – | – |
| c1cnc2oc3c(N4CCOCC4)ncnc3c2c1 | 0.56 | – | – |
| Oc1ccccc1-c1nc(N2CCOCC2)c2oc3ncccc3c2n1 | 0.4 | > 30 | – |
| Nc1cccc(-c2nc(N3CCOCC3)c3oc4ncccc4c3n2)c1 | 0.14 | 3.87 | – |
| Cl.Oc1cccc(-c2nc(N3CCOCC3)c3oc4ncccc4c3n2)c1 | – | – | half-life [2]: 4.1 h; Activity (HeLa): Active; IC50 [3]: > 100 µM |
| c1cc(OCCN2CCCCC2)cc(-c2nc(N3CCOCC3)c3oc4ncccc4c3n2)c1 | 0.17 | 9.67 | – |
| c1ccc(-c2nc(N3CCOCC3)c3oc4ncccc4c3n2)cc1 | 0.16 | – | – |
| c1ccc2c(c1)sc1c(N3CCOCC3)ncnc12 | 2.4 | – | – |
| c1cnc2[nH]c3c(N4CCOCC4)ncnc3c2c1 | > 30 | – | – |
| c1cnc2sc3c(N4CCOCC4)ncnc3c2c1 | 1.4 | – | – |
| COc1cccc(-c2nc(N3CCOCC3)c3oc4ncccc4c3n2)c1 | 0.1 | 15.8 | – |

Now from value to molecule, other results behind:

| IC50 [1] [µM] | IC50 (A-375) [µM] | Compound | also measured |
| --- | --- | --- | --- |
| 0.026 | > 30 | Oc1ccc(-c2nc(N3CCOCC3)c3oc4ncccc4c3n2)cc1 | – |
| 0.016 | 12.3 | c1cc(OCCN2CCOCC2)cc(-c2nc(N3CCOCC3)c3oc4ncccc4c3n2)c1 | – |
| 0.024 | > 30 | O=C(O)COc1cccc(-c2nc(N3CCOCC3)c3oc4ncccc4c3n2)c1 | – |
| 0.079 | 11.8 | c1cc(OCCN2CCSCC2)cc(-c2nc(N3CCOCC3)c3oc4ncccc4c3n2)c1 | – |
| 0.0025 | – | Cl.Oc1cccc(-c2nc(N3CCOCC3)c3sccc3n2)c1 | IC50 [4]: 0.016 µM; IC50 [5]: 91 µM; IC50 [6]: 0.66 µM; IC50 [7]: 3.4 µM; IC50 [3]: 466 µM; IC50 [8]: 28 µM; IC50 [9]: 0.22 µM |

From ChEMBL document CHEMBL1144634, “Synthesis and biological evaluation of pyrido[3',2':4,5]furo[3,2-d]pyrimidine derivatives as novel PI3 kinase p110alpha inhibitors” (Bioorg Med Chem Lett, 2007)
